Rows were chosen to be rich in hits. Some 1.6% of all compounds tested hit in one or more screens of this group.
ASAP1 GAP inh: inhibitors of human ASAP1 ArfGAP activity, primary screen, biochemical, fluorescence polarization; 360,000 compounds, 0.19% hits; inhibition, % at 16.5 µM; Arf-GAP with SH3 domain, ANK repeat and PH domain-containing protein 1 (Homo sapiens), …; ASAP1-stimulated ARF1 GTP hydrolysis, GDP FP detection; in the data active = inhibition above about 25%;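 also: 0% = vehicle with enzyme and substrate and 100% = no enzyme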
Cardio protect: cardioprotection against H2O2-induced cell death, primary screen, uHTS, H9c2 cells, ATPLite luminescence; H9c2 cardiomyocytes, H2O2 injury protection, 2 h; protection from H2O2 cell death, % at 20 µM; 360,000 compounds, 0.63% hits; AID 588492, 2011;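 active = compounds giving at least 50% protection of heart cells from peroxide-induced death in the single-dose screen, raw or plate-pattern-corrected value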;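 also: 0% = DMSO wells with peroxide and 100% = DMSO wells without peroxide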
ARFGAP1 inhibitor: inhibitors of rat ARFGAP1 GAP activity, primary screen, biochemical, fluorescence polarization, GDP tracer | ADP-ribosylation factor GTPase-activating protein 1 (Rattus norvegicus), Q62848 | Arfgap1-stimulated ARF1 GTP hydrolysis, GDP FP detection | inhibition, % at 16.5 µM | 360,000 compounds, 0.26% hits | AID 651572, 2012;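 active = inhibition above a per-plate limit, mean inhibition of low control wells plus 3 SD, cut at about 25% in these data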;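 also: 0% = DMSO wells with enzyme and 100% = wells lacking Arfgap1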
Target sequence (Q62848 1-136 limits assumed): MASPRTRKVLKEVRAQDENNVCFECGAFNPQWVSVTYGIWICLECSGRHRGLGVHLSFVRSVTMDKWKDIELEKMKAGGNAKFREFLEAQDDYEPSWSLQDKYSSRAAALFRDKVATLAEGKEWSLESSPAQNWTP
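Assay system: Rat Arfgap1 GAP domain (His6, aa 1-136), purified enzyme | Buffer or medium: HEPES 25 mM pH 7.5, NaCl 150 mM, MgCl2, DTT | Schedule: GTP hydrolysis reaction 2 h at 25 °C | Signal: FP of antibody-bound GDP Alexa 633 tracer, ex 620/em 688 nm | Measure: Percent inhibition of Arfgap1-stimulated GTP hydrolysis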
Neddyl block: inhibitors of cullin neddylation, primary screen, biochemical, TR-FRET, uHTS, NAE and Ubc12; 360,000 compounds, 0.58% hits; inhibition, % at 25 µM; in the data active = inhibition above about 36%
ARFGAP1 inh conf: ARFGAP1 inhibitor hit confirmation, biochemical, fluorescence polarization, triplicate. ARFGAP1-stimulated ARF1 GTP hydrolysis, GDP tracer FP. shares compounds with ARFGAP1 inhibitor. inhibition, % at 16.5 µM. 890 compounds, 30% hits;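 active = average inhibition over triplicates above the hit cutoff set in the earlier primary screen, cut at about 25% in these data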;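 also: 0% = Arfgap1 plus ARF1-GTP with DMSO and 100% = wells lacking Arfgap1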
Target sequence (Q62848 whole entry, looked up): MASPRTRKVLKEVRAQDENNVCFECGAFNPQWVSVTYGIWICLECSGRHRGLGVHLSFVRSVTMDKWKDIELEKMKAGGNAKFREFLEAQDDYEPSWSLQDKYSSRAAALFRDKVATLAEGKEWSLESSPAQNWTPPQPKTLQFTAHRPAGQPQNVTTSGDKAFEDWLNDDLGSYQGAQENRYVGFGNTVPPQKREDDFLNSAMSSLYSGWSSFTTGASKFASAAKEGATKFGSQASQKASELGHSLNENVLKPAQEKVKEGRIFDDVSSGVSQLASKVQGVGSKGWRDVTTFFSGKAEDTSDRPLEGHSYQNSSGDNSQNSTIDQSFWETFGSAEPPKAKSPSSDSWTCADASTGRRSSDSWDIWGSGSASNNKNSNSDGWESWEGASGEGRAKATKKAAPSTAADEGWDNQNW
Neddyl inh conf: blockade of NEDD8 conjugation to cullin – biochemical, TR-FRET, single concentration, confirmation. 1,800 compounds, 13% hits. shares compounds with Neddyl block. calls only at 25 µM. TR-FRET cullin neddylation biochemical assay; in the data active = inhibition above about 40%;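 also: neddylation substrate is the cullin 1 ring ligase complex with SKP2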
Active calls of the source: *; i = inactive; . = no result given; + = active, no number.

SMILES	ASAP1 GAP inh	Cardio protect	ARFGAP1 inhibitor	Neddyl block	Neddyl inh conf	others
COc1ccc(C(=O)C=CNNC(=O)c2ccc(Cl)cc2)cc1	-8	43	26*	0	.	ARFGAP1 inh conf=-1
O=C(N/N=C/C=C\c1ccco1)c1ccccn1	7	15	-4	61*	i
O=c1c2ccccc2[nH]c2ccc(O)cc12	3	3	-2	42*	.
CCN1CCN(c2ccc(S(=O)(=O)N3CCOCC3)cc2NC(=O)/C=C/c2ccc(OC)cc2OC)CC1	21	-6	33*	4	.	ARFGAP1 inh conf=23
COCC(=O)N/N=C/c1c(C)[nH]n(-c2ccccc2)c1=O	0	6	-8	4	.
COc1ccc2oc(C(=O)OCC(=O)N3CC(C)CC(C)C3)c(C)c2c1 (stereo not drawn)	13	0	31*	60*	.	ARFGAP1 inh conf=39*
CN1OC[C@@H]2CN(C(=O)C(C)(C)C)[C@H](c3ccc(-c4cccnc4)cc3)C[C@@H]21	19	6	1	-4	.
CC(C)[C@H](NC(=O)C1CC1)C(=O)N1CCC[C@H]1C(=O)NCCc1ccccc1Cl	24	.	-2	.	.
CC(C)c1cc(C(=O)OCC(=O)N2CCN(C(=O)c3ccco3)CC2)c(O)c(C(C)C)c1	-5	2	12	34*	i
CCN(CC)CCCNc1nc2cc(OC)c(OC)cc2c2nc(-c3ccccc3)nn12	13	-2	11	.	.
Cc1ccc2nc(-c3ccc(SCC(=O)Nc4nc(C)cs4)nc3)[nH]c2c1	-6	-5	25*	30	.	ARFGAP1 inh conf=33*
C=C(C)C(=O)OCC(O)COc1ccc(C(C)(C)c2ccc(OCC(O)COC(=O)C(=C)C)cc2)cc1 (stereo not drawn)	6	-36	32*	-3	.	ARFGAP1 inh conf=14
Cc1ccc(-c2cc3nc(C)cc(C)n3n2)cc1	7	-12	4	47*	i
Cn1cccc1C(=O)OCC(=O)Nc1sccc1C#N	4	4	1	4	.
NC(=O)c1cnn2c(-c3cccc(C(F)(F)F)c3)ccnc12	8	3	3	48*	i
O=C1/C(=C/c2ccc(O)c(O)c2)SC(=S)N1Nc1ccccc1	.	20	.	-33	.
COc1ccc(C2C(O)C(c3c[nH]c4ccccc34)=NN2C(=O)CCl)cc1 (stereo not drawn)	16	-9	26*	36	.	ARFGAP1 inh conf=9
CCOC(=O)C1=c2s/c(=C\c3cccnc3)c(=O)n2C(N)=C(C(=O)OC)C1c1cccnc1 (stereo not drawn)	4	46	-4	-10	.
Cc1ccc(-n2c(=O)cc(N3CCC(C)CC3)[nH]c2=O)cc1	12	3	26*	-2	.	ARFGAP1 inh conf=3
COC(=O)[C@]12C[C@H](CC(=O)N3CCOCC3)C(=O)N(CCc3ccc(OC)c(OC)c3)C1=C[C@H](C(C)(C)C)O[C@@H]2C	0	.	10	.	.
COCCCn1c(C)cc(C(=O)CN2c3cccc4cccc(c34)S2(=O)=O)c1C	25	3	32*	37*	i	ARFGAP1 inh conf=36*
Cc1cc(-c2ccccc2)nc(N(C)NC(=O)c2c(F)cccc2F)c1S(C)(=O)=O	-3	7	6	1	.
Cc1ccc(C(=O)C(C)OC(=O)Cc2n[nH]c(=O)c3ccccc23)cc1 (stereo not drawn)	11	12	10	-4	.
Cc1ccc2nc(Nc3nc(CSc4nc5ccccc5s4)cc(=O)[nH]3)nc(C)c2c1	-2	5	25*	0	.	ARFGAP1 inh conf=-4
Cc1cc(O)cc(=O)n1-c1cccc(Br)c1	-4	.	-10	.	.
SMILES	ASAP1 GAP inh	Cardio protect	ARFGAP1 inhibitor	Neddyl block	Neddyl inh conf	others
Brc1ccc2nc(-c3ccc(CN4CCC(c5nc6ccccc6[nH]5)CC4)cc3)c(-c3ccccc3)nc2c1	-4	.	9	.	.
COc1ccc(CNS(=O)(=O)CCNCc2ccccc2OC)cc1	-2	-4	52*	7	.	ARFGAP1 inh conf=3
Oc1c(Br)cc(Br)cc1C=Nc1ccc2[nH]ncc2c1	9	35	-6	15	.
Cc1[nH]c2ccccc2c1C(=O)C(C)OC(=O)c1ccc(NC(=O)CC#N)cc1 (stereo not drawn)	3	7	19	0	.
COC1=CC(=O)C=C(OC)C1(O)CC(C)=O	-10	-7	9	-3	.
CC(C)=CCC1=C(OCC(=O)O)C(=O)c2ccccc2C1=O	18	-14	25*	-55	.	ARFGAP1 inh conf=-5
CCOc1ccc2oc(C(=O)NCC3CCCO3)c(C)c2c1 (stereo not drawn)	11	1	1	46*	+
COC(=O)[C@]12CCCCC=C1N(Cc1cccc3ccccc13)C(=O)[C@H](CC(=O)NCc1ccc(C)o1)C2	-1	.	0	6	.
O=C1CSc2ccc(C(=O)Nc3cccc(S(=O)(=O)Nc4ccc(Br)cc4)c3)cc2N1	15	-30	33*	12	.	ARFGAP1 inh conf=25*
CCOc1ccc(-c2cnc(N)n2C)cc1	6	10	14	8	.
COc1ccc(/C=N/NC(=O)c2cc3cc(OC)c(OC)cc3[nH]2)cc1	3	5	39*	46*	i	ARFGAP1 inh conf=51*
O=C(O)c1sc2cc(C(F)(F)F)cnc2c1-c1cccs1	-11	6	4	41*	+
CC1(C)C2CCC(CN=C(N)CSS(=O)(=O)O)C1C2 (stereo not drawn)	-7	-5	-2	8	.
O=C(CSc1nnnn1-c1ccccc1)Nc1nsc(-c2ccccc2)n1	-3	7	-15	-58	.
CCC1CCC2(CC1)NC(=O)N(CC(=O)Nc1cccc(S(=O)(=O)N(C)c3ccccc3)c1)C2=O (stereo not drawn)	6	-6	41*	-18	.	ARFGAP1 inh conf=-1
Cc1[nH]c2ccccc2c1CC(=O)Nc1ccc(N(C)c2cccnc2)c(-c2ccc(F)c(F)c2)c1	-1	.	5	.	.
CC1(C(=O)NS(=O)(=O)c2ccccc2)CCN1C(=O)CC1CCCC1 (stereo not drawn)	0	4	-12	3	.
CCOc1ccc2oc(C(=O)NNC(=O)c3csc(N4CCOCC4)n3)c(C)c2c1	18	1	-2	41*	i
C/C(=N\N=C(/N)SC1CC(=O)N(c2ccc(Br)cc2)C1=O)c1cccs1 (stereo not drawn)	14	-9	27*	-9	.	ARFGAP1 inh conf=21
